Test results from ChEMBL document CHEMBL1126822, “7 alpha-Methyl- and 11 beta-ethoxy-substitution of [125I]-16 alpha-iodoestradiol: effect on estrogen receptor-mediated target tissue uptake” (J Med Chem, 1993).

Experiments:
Conditions in all cases: in vivo
[1] = system: Rattus norvegicus; experiment: Tissue uptake (lungs) of [125I]- after administration of [125I]-labeled compound to immature female rats (n=4) in the absence of 60 microg coinjected estradiol after 2 hours; format: ADME, organism-based
How it was run: (§1)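 Immature female Fischer rats, 24 days old, 55-60 g, unanesthetized in retention cages, given HPLC-purified 125I-labeled steroid (3 μCi, 111 kBq) via lateral tail vein in 200 μL of 9% ethanol-saline with 1% Tween-80. The blocking group was coinjected with 60 μg unlabeled estradiol and sampled at 1 h. Animals were killed under ether at 0.5-24 h. Tissues were KCl-washed, blotted, weighed and gamma-counted. Results are % ID/g, with variation as small-sample-corrected %CV.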

[2] = system: Rattus norvegicus; experiment: Tissue uptake (kidneys) of [125I]- after administration of [125I]-labeled compound to immature female rats (n=5) in the absence of 60 microg coinjected estradiol after 1 hour; format: ADME, organism-based, Kidney; how it was run: as §1
[3] = system: Rattus norvegicus; experiment: Tissue uptake (thyroid) of [125I]- after administration of [125I]-labeled compound to immature female rats (n=3) in the absence of 60 microg coinjected estradiol after 0.5 hours; format: ADME, organism-based, Thyroid gland
How it was run: (§2)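 Immature female Fischer rats, 24 days old, 55-60 g, unanesthetized in retention cages, got HPLC-purified n.c.a. 125I-labeled steroid (3 μCi, 111 kBq) by lateral tail vein. Dose was given in 200 μL saline with 9% ethanol and 1% Tween-80. Deep ether anesthesia, axillary artery cut; tissues KCl-washed, blotted, weighed, gamma-counted as % ID/g; variation as small-sample-corrected %CV.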

[4] = system: Rattus norvegicus; experiment: Tissue uptake (spleen) of [125I]- after administration of [125I]-labeled compound to immature female rats (n=3) in the presence of 60 microg coinjected estradiol after 1 hour; format: ADME, organism-based; how it was run: as §2
[5] = system: Rattus norvegicus; experiment: Tissue uptake (uterus) of [125I]- after administration of [125I]-labeled compound to immature female rats (n=4) in the absence of 60 microg coinjected estradiol after 5 hours; format: ADME, organism-based; how it was run: as §2
[6] = system: Rattus norvegicus; experiment: Tissue uptake (kidneys) of [125I]- after administration of [125I]-labeled compound to immature female rats (n=4) in the absence of 60 microg coinjected estradiol after 2 hours; format: ADME, organism-based, Kidney; how it was run: as §1
[7] = system: Rattus norvegicus; experiment: Tissue uptake (fat) of [125I]- after administration of [125I]-labeled compound to immature female rats (n=4) in the absence of 60 microg coinjected estradiol after 5 hours; format: ADME, organism-based; how it was run: as §1
[8] = system: Rattus norvegicus; experiment: Tissue uptake (lungs) of [125I]- after administration of [125I]-labeled compound to immature female rats (n=3) in the absence of 60 microg coinjected estradiol after 0.5 hours; format: ADME, organism-based; how it was run: as §1
[9] = system: Rattus norvegicus; experiment: Tissue uptake (lungs) of [125I]- after administration of [125I]-labeled compound to immature female rats (n=5) in the absence of 60 microg coinjected estradiol after 1 hour; format: ADME, organism-based; how it was run: as §1
[10] = system: Rattus norvegicus; experiment: Tissue uptake (muscle) of [125I]- after administration of [125I]-labeled compound to immature female rats (n=3) in the presence of 60 microg coinjected estradiol after 1 hour; format: ADME, organism-based; how it was run: as §1
[11] = system: Rattus norvegicus; experiment: Tissue uptake (thyroid) of [125I]- after administration of [125I]-labeled compound to immature female rats (n=3) in the absence of 60 microg coinjected estradiol after 24 hours; format: ADME, organism-based, Thyroid gland; how it was run: as §2
[12] = system: Rattus norvegicus; experiment: Tissue uptake (muscle) of [125I]- after administration of [125I]-labeled compound to immature female rats (n=5) in the absence of 60 microg coinjected estradiol after 1 hour; format: ADME, organism-based; how it was run: as §1
[13] = system: Rattus norvegicus; experiment: Tissue uptake (thyroid) of [125I]- after administration of [125I]-labeled compound to immature female rats (n=4) in the absence of 60 microg coinjected estradiol after 5 hours; format: ADME, organism-based, Thyroid gland; how it was run: as §2
[14] = system: Rattus norvegicus; experiment: Tissue uptake (muscle) of [125I]- after administration of [125I]-labeled compound to immature female rats (n=3) in the absence of 60 microg coinjected estradiol after 0.5 hours; format: ADME, organism-based; how it was run: as §1
[15] = system: Rattus norvegicus; experiment: Tissue uptake (blood) of [125I]- after administration of [125I]-labeled compound to immature female rats (n=3) in the absence of 60 microg coinjected estradiol after 0.5 hours; format: ADME, organism-based; how it was run: as §1
[16] = system: Rattus norvegicus; experiment: Tissue uptake (blood) of [125I]- after administration of [125I]-labeled compound to immature female rats (n=5) in the absence of 60 microg coinjected estradiol after 1 hour; format: ADME, organism-based; how it was run: as §1
[17] = system: Rattus norvegicus; experiment: Tissue uptake (thyroid) of [125I]- after administration of [125I]-labeled compound to immature female rats (n=4) in the absence of 60 microg coinjected estradiol after 2 hours; format: ADME, organism-based, Thyroid gland; how it was run: as §2
[18] = system: Rattus norvegicus; experiment: Tissue uptake (spleen) of [125I]- after administration of [125I]-labeled compound to immature female rats (n=3) in the absence of 60 microg coinjected estradiol after 24 hours; format: ADME, organism-based; how it was run: as §2
[19] = system: Rattus norvegicus; experiment: Tissue uptake (lungs) of [125I]- after administration of [125I]-labeled compound to immature female rats (n=3) in the presence of 60 microg coinjected estradiol after 1 hour; format: ADME, organism-based; how it was run: as §1
[20] = system: Rattus norvegicus; experiment: Tissue uptake (muscle) of [125I]- after administration of [125I]-labeled compound to immature female rats (n=4) in the absence of 60 microg coinjected estradiol after 5 hours; format: ADME, organism-based; how it was run: as §1
[21] = system: Rattus norvegicus; experiment: Tissue uptake (kidneys) of [125I]- after administration of [125I]-labeled compound to immature female rats (n=3) in the absence of 60 microg coinjected estradiol after 0.5 hours; format: ADME, organism-based, Kidney; how it was run: as §1
[22] = system: Rattus norvegicus; experiment: Tissue uptake (liver) of [125I]- after administration of [125I]-labeled compound to immature female rats (n=3) in the presence of 60 microg coinjected estradiol after 1 hour; format: ADME, organism-based; how it was run: as §1
[23] = system: Rattus norvegicus; experiment: Tissue uptake (lungs) of [125I]- after administration of [125I]-labeled compound to immature female rats (n=4) in the absence of 60 microg coinjected estradiol after 5 hours; format: ADME, organism-based; how it was run: as §1
[24] = system: Rattus norvegicus; experiment: Tissue uptake (kidneys) of [125I]- after administration of [125I]-labeled compound to immature female rats (n=3) in the absence of 60 microg coinjected estradiol after 24 hours; format: ADME, organism-based, Kidney; how it was run: as §1
[25] = system: Rattus norvegicus; experiment: Tissue uptake (fat) of [125I]- after administration of [125I]-labeled compound to immature female rats (n=3) in the presence of 60 microg coinjected estradiol after 1 hour; format: ADME, organism-based; how it was run: as §1
[26] = system: Rattus norvegicus; experiment: Tissue uptake (spleen) of [125I]- after administration of [125I]-labeled compound to immature female rats (n=4) in the absence of 60 microg coinjected estradiol after 5 hours; format: ADME, organism-based; how it was run: as §2
[27] = system: Rattus norvegicus; experiment: Tissue uptake (uterus) of [125I]- after administration of [125I]-labeled compound to immature female rats (n=3) in the presence of 60 microg coinjected estradiol after 1 hour; format: ADME, organism-based; how it was run: as §2
[28] = system: Rattus norvegicus; experiment: Tissue uptake (liver) of [125I]- after administration of [125I]-labeled compound to immature female rats (n=4) in the absence of 60 microg coinjected estradiol after 2 hours; format: ADME, organism-based; how it was run: as §1
[29] = system: Rattus norvegicus; experiment: Tissue uptake (lungs) of [125I]- after administration of [125I]-labeled compound to immature female rats (n=3) in the absence of 60 microg coinjected estradiol after 24 hours; format: ADME, organism-based; how it was run: as §1
[30] = system: Rattus norvegicus; experiment: Tissue uptake (fat) of [125I]- after administration of [125I]-labeled compound to immature female rats (n=5) in the absence of 60 microg coinjected estradiol after 1 hour; format: ADME, organism-based; how it was run: as §1
[31] = system: Rattus norvegicus; experiment: Tissue uptake (muscle) of [125I]- after administration of [125I]-labeled compound to immature female rats (n=4) in the absence of 60 microg coinjected estradiol after 2 hours; format: ADME, organism-based; how it was run: as §1

## CCO[C@H]1C[C@]2(C)[C@@H](O)[C@H](I)C[C@H]2[C@@H]2CCc3cc(O)ccc3[C@H]21
[1]
  ID/g: 1.01%
[2]
  ID/g: 1.83%
[3]
  ID/g: 105.65%
[4]
  ID/g: 1.6%
[5]
  ID/g: 7.76%
[6]
  ID/g: 1.78%
[7]
  ID/g: 0.52%
[8]
  ID/g: 1.72%
[9]
  ID/g: 1.3%
[10]
  ID/g: 0.72%
[11]
  ID/g: 773.37%
[12]
  ID/g: 0.69%
[13]
  ID/g: 703.1%
[14]
  ID/g: 1.05%
[15]
  ID/g: 1.29%
[16]
  ID/g: 1.01%
[17]
  ID/g: 218.87%
[18]
  ID/g: 0.7%
[19]
  ID/g: 1.18%
[20]
  ID/g: 0.35%
[21]
  ID/g: 2.26%
[22]
  ID/g: 4.5%
[23]
  ID/g: 0.76%
[24]
  ID/g: 0.24%
[25]
  ID/g: 1.63%
[26]
  ID/g: 1.28%
[27]
  ID/g: 0.72%
[28]
  ID/g: 3.24%
[29]
  ID/g: 0.23%
[30]
  ID/g: 1.51%
[31]
  ID/g: 0.52%

## C[C@@H]1Cc2cc(O)ccc2[C@H]2CC[C@]3(C)[C@@H](O)[C@H](I)C[C@H]3[C@H]12
[1]
  ID/g: 0.32%
[2]
  ID/g: 0.83%
[3]
  ID/g: 40.33%
[4]
  ID/g: 0.43%
[5]
  ID/g: 3.86%
[6]
  ID/g: 0.5%
[7]
  ID/g: 0.38%
[8]
  ID/g: 0.82%
[9]
  ID/g: 0.54%
[10]
  ID/g: 0.27%
[11]
  ID/g: 334.84%
[12]
  ID/g: 0.32%
[13]
  ID/g: 320.54%
[14]
  ID/g: 0.54%
[15]
  ID/g: 0.45%
[16]
  ID/g: 0.38%
[17]
  ID/g: 66.19%
[18]
  ID/g: 0.08%
[19]
  ID/g: 0.43%
[20]
  ID/g: 0.06%
[21]
  ID/g: 1.3%
[22]
  ID/g: 1.09%
[23]
  ID/g: 0.19%
[24]
  ID/g: 0.3%
[25]
  ID/g: 1.64%
[26]
  ID/g: 0.22%
[27]
  ID/g: 0.34%
[28]
  ID/g: 1.09%
[29]
  ID/g: 0.03%
[30]
  ID/g: 1.79%
[31]
  ID/g: 0.15%
